The results in this text go back to PMC9844543 (Nano letters, 2022).

This data set in a line: Critical gelation concentration by vial inversion after addition of PBS. It counts as physicochemical. The method in brief:
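Self-assembling collagen-binding peptide amphiphile filaments were dissolved in water. They were either left unsprayed, sprayed with an atomizer, or emitted from a jet nebulizer as a respirable aerosol. PBS was then added to give 1× PBS, and gelation was judged by vial inversion.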

For the sequence LRELHLNNN [CBDA], the “critical gelation concentration (CGC)” value is, setting by setting: (after spraying with an atomizer) 1 mM; (filaments in water, PBS added to final 1× PBS, not sprayed) ~ 1 mM.
